Experimental data from publication PMC2939291 (Experimental parasitology, 2010).
Values after ≈ are worked out from the molar mass of the structure shown. Like-named read-outs stand apart in the source and are kept apart here.

Columns and labels:
[1] = test system: egfp transfected Leishmania amazonensis amastigotes in PBMC derived macrophages; assay: microbe, parasite or virus in culture; assay type: cell-based
THP-1 cells = assay: Trypan blue dye exclusion cytotoxicity test, THP-1 cells; assay type: cell-based, human
Summary of the method: (§1)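 Macrophages prepared before testing: THP-1 cells were grown in RPMI 1640 with 10% heat-inactivated FBS at 37°C and 5% CO2, then stimulated with 20 nM PMA. PBMC-derived cells were stimulated with autologous platelet-poor serum. After test compound exposure, clear (viable) and blue cells were counted on a hemocytometer to give percent viability. CC50 came from a variable-slope sigmoidal fit normalised to untreated cells. Assays were run in duplicate.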

[2] = test system: human PBMC derived macrophages; assay: Trypan blue dye exclusion cytotoxicity test, human PBMC derived macrophages; assay type: cell-based
Summary of the method: as §1

[3] = test system: egfp transfected Leishmania amazonensis amastigotes in THP-1 cells; assay: microbe, parasite or virus in culture; assay type: cell-based
[4] = test system: Leishmania amazonensis infected cells; assay: Infection measured by standard Giemsa staining of cells; assay type: cell-based
[5] = test system: GFP-transfected Leishmania (Viannia) panamensis amastigotes in U937 cell line; conditions: L. (V.) panamensis in U937 cells, GFP flow cytometry; ref Varela et al., 2009; cited from earlier work
[6] = standard doses (0.3 mg/kg days 1 and 2, increasing to 0.5 mg/kg) during clinical therapy; ref Atkinson, Jr. and Bennett, 1978; cited from earlier work
[7] = test system: human PBMC derived macrophages; assay type: cell-based

O.O.O.O.O.O.O.O.O.O=C([O-])[C@@H]1[O][Sb](=[O])([O][Sb]2(=[O])[O][C@H]([C@H](O)CO)[C@H](O)[C@H](C(=O)[O-])[O]2)[O][C@H]([C@H](O)CO)[C@@H]1O.[Na+].[Na+].[Na+] (stereo partly drawn) [Sodium stibogluconate, sodium stibogluconate] showed an EC50 ([1]; human PBMC derived macrophages, GFP fluorescence) of 194.8 ± 36.4 µg/mL, a CC50 (THP-1 cells) of 4600 ± 1100 µg/mL and a CC50 [2] of 6300 ± 2800 µg/mL.

In the case of C[C@@H]1[C@H](O)[C@@H](C)/C=C/C=C/C=C/C=C/C=C/C=C/C=C/[C@H](O[C@@H]2O[C@H](C)[C@@H](O)[C@H](N)[C@@H]2O)C[C@@H]2O[C@](O)(C[C@@H](O)C[C@@H](O)[C@H](O)CC[C@@H](O)C[C@@H](O)CC(=O)O[C@H]1C)C[C@H](O)[C@H]2C(=O)O [Amphotericin B, amphotericin B], the EC50 ([3]; Leishmania amazonensis, THP-1) is reported as 0.1445 ± 0.0005 µg/mL (≈ 0.156 µM), the “Selective Index (SI)” value ([3]; THP-1 cells, ratio of EC50 and CC50) is reported as 105.2 and the EC50 ([1]; Leishmania amazonensis, in Homo sapiens) is reported as 0.179 ± 0.035 µg/mL (≈ 0.194 µM). The “Selective Index (SI)” value ([1]; human PBMC derived macrophages, ratio of EC50 and CC50) was 355.9, the “Selective Index (SI)” value ([1]; human PBMC derived macrophages, ratio of EC50 and CC50, listed as amphotericin B) was 356 and the EC50 [4] was 0.074 µg/mL (≈ 0.0801 µM). The EC50 [5] was 0.078 µg/mL (≈ 0.0844 µM) and the serum level [6] was “above 0.2 μg/ml”.

In the case of meglumine antimoniate, the EC50 [5] is given as 20 µg/mL.

For CCCCCCCCCCCCCCCCOP(=O)([O-])OCC[N+](C)(C)C [Miltefosine, miltefosine], the “Selective Index (SI)” value [3] was 1.51, the “Selective Index (SI)” value [1] was 6.13 and the “toxicity against the macrophages” value [7] was “significant toxicity”.
